Laboratory results reported in the EternaBench riboswitch data.

Test system: MS2 coat protein
Assay: apparent Kd, MS2 coat protein; higher = weaker binding; RNA-MaP array; FMN 200 µM where present
Procedure, shortened: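 Green signal was scaled to red-channel RNA signal and control-cluster median Fmax, and the apparent Kd was taken as the median of filtered per-cluster binding-curve fits. The binding series used SNAP-549-labelled MS2 coat protein from 0.7 or 1.5 nM, doubling to 3 µM, on designs transcribed by stalled E. coli RNA polymerase on Illumina sequencing-chip clusters. Each series ran without and then with constant ligand in 100 mM Tris-HCl pH 7.5, 80 mM KCl, 4 mM MgCl2, BSA, DTT, yeast tRNA and Tween-20.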

[1] = designed as: OFF switch for flavin mononucleotide, no ligand
[2] = ligand present: flavin mononucleotide, designed as: OFF switch for flavin mononucleotide
[3] = designed as: ON switch for flavin mononucleotide, no ligand
[4] = ligand present: flavin mononucleotide, designed as: ON switch for flavin mononucleotide

Sequence | apparent Kd [1] [nM] | apparent Kd [2] [nM] | apparent Kd [3] [nM] | apparent Kd [4] [nM]
CUCAGACAUGAGGAUCACCCAUGUUAGGAUAUAUAAAAGAGCGGCAGAGCGCUCUUCCAUAGAAGGAGCAGUGU | 27.2 | 27.7 |  | 
UAAUCUCAGAUAGGAUAUAUAGGAUAACUUAAGACCUAACAUGAGGAUCACCCAUGUGAUUAUUCGUAGAAGGAUCAUUGAACA |  |  | 259 | 263
UGUUGUAUUACAGGAUAUCUAGUAUUGUUAUUUAGAGAAGGGUAUUCACAUGAGGAUCACCCAUGUAUAUACGAGGAAGUUGUG |  |  | 38.4 | 41.4
GCGGUACAUGAGGAUCACCCAUGUCAGGAUAUCCGCUGUUUGUUGAUUGGCAGGCGGUGGAGAAGGGACUUCGC | 35.2 | 33.4 |  | 
AGGCCGCUACGCCGGCUUCACGCACAGGAUAUGCAGUUACAUGAGGAUCACCCAUGUGGCCAUGUGCAGAAGGGUGGUUCGCGA |  |  | 39.5 | 18.6
CUAAAUCAUGUAGGAUAUGCAUGGCGAAGCUACGCAGAAGGACAUGAGGAUCACCCAUGUCAGAACGUCUGCGUUCAGACGUUG | 17.7 | 58 |  | 
UUAGUUACGGGAGGAUAUGUCACCCUGGGUCACAUGAGGAUCACCCAUGUGACAGAAGGCCCAAUUAUGGUGCCCAGGGCGCCU | 5.84 | 22.8 |  | 
GAUUCGGGAGGAUAUACAUGAGGAUCACCCAUGUGUUUUUUGUGUGUUAUGUUAUCAUGUAGAAGGUUUGGGUC | 286 | 260 |  | 
ACUUUACGAGGAUAUACUGUCGGGCCUCGGGCGUACAUGCGACAUGAGGAUCACCCAUGUAGAAGGCGUUUACU | 33.1 | 119 |  | 
AAUAUGUUAGGAUAUGCGAAGUCAGGACACACACUGACGAAGCAGAAGGAACAUGAGGAUCACCCAUGUAAAAA | 27.3 | 31.4 |  | 
GUCUGGCUAGGAUAUACAUAGUCCACGAGUCGGUUGCCCUGACAUGAGGAUCACCCAUGUAGAAGGAGCGAGAA | 19.4 | 18.6 |  | 
GGUCGUUGAGGAUAUACGAACAUGUCGCCAGAUGUCAUGGUACAUGAGGAUCACCCAUGUAGAAGGUGGUGGUC | 75 | 25.7 |  | 
GGAAAACAUGAGGAUCACCCAUGUGAGGAUAUCGAUGUCCAAAGAAAAGUGCGGGACUCGAGAAGGCACUUGGA | 52.9 | 33.7 |  | 
AAAACAUGAGGAUCACCCAUGUUUAGAUCGGUCGAUAGAAGUGAGGAUAUACGAAGUUAAGGCUGGUAGAAGGCACUGGGUACA |  |  | 39.8 | 33.3
GGGUAACAUGAGGAUCACCCAUGUGAGGAUAUCCUAGGGAUGGAAGCUCGGCCAACCAGGAGAAGGUACUAAAG | 73.9 | 131 |  | 
CAGCCCUGAGGAUAUCCCUACUUGUACAUGAGGAUCACCCAUGUUCUCCUCUGGGCUUUGGGAGAAGGCAGGUCUC | 15 | 17.7 |  | 
UUAAAUCAUGUAGGAUAUGCAUGGCGAAGCUACGCAGAAGGACAUGAGGAUCACCCAUGUUAUAGCUACCAAGUUAGGUGGCAA | 99 | 190 |  | 
UGGCUACAUGAGGAUCACCCAUGUCAGGAUAUGCCGUUGGAUUGACAUCGUCGUACGGGUAGAAGGGACUGCGU | 59.8 | 58.3 |  | 
GUCAGCUCGUGAGGAUAUACAACACUGGUUCGGCAGUGUAUUAAGAUCACAUGAGGAUCACCCAUGUAGAAGGCACGAGCUGAU | 13.6 | 280 |  | 
AAUUAUUAUCGAGGAUAUCGUAUUGAAAUAAUAUGAGAAGGCGGGAUAAACAUGAGGAUCACCCAUGUGAGCCUGAUGCUUGUG | 19.2 | 35.4 |  | 
UAAAAGCGGAAGGAUAUGUGUCUAAAGUCUGUAGCAGAAGGUCCGACAUGAGGAUCACCCAUGUGACCUGGUGC | 11.1 | 13.9 |  | 
AAAAUAAGGCGAGGAUAUCGACAGCAUGUGUGACGAGAAGGCGCGAUAGGUGGGUUCCUUGACAUGAGGAUCACCCAUGUAGAA | 65.7 | 114 |  | 
ACAUACAUUCGAGGAUAUCGGUGAACAAAUUAACGAGAAGGCGAUAUAAUGUUUAAUCUUAUAAACAUGAGGAUCACCCAUGUA |  |  | 68.5 | 28
UAUACUAGAUAGGAUAUACUAUAUAUAUUAUUCGUAGAAGGAUCUACAUGAGGAUCACCCAUGUUAACAGCAGU | 47.6 | 37 |  | 
